The text below walks through data of publication PMC9075022 (Research in Pharmaceutical Sciences, 2022).

Values after ≈ are worked out from the molar mass of the structure shown. Where two headings read alike, the source gives them in different places.

One assay has as its system PC12 cell line. Nature of the assay: In vitro antiproliferative MTT assay, PC12. To be noted: 48 h. Format: cell-based, rat. In a few lines: (§1)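 PC12 (rat pheochromocytoma) or fibroblast cells at 5000/well in DMEM with 10% heat-inactivated FBS, penicillin 100 U/mL and streptomycin 100 μg/mL, grown 24 h. At 80% confluence, test compound or docetaxel/cisplatin controls were added at 1–360 μg/mL for 48 h. MTT (5 mg/mL in PBS pH 7.4) added for 3–4 h; formazan dissolved in DMSO, read at 570 nm. Triplicate; IC50 calculated.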

The test system of a further assay is P. falciparum. The conditions noted are these: cited from earlier work.
A further assay deals with formation of β-hematin. Description: In vitro β-hematin inhibition assay. The assay is classed as biochemical. To be noted: 200 μg/mL, 60 °C, 24 h; positive if more than 90%. The essentials:
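Heme detoxification (ITHD) assay. Hemin chloride was dissolved in DMSO and diluted to 60 μg/mL in 1 M acetate buffer pH 4.5. Tween 20 stock was 0.012 g/L; compound was dissolved in DMSO. Hemin, sample and Tween were mixed 9:9:2 in triplicate, final 200 μg/mL. Controls: hemin-free matrix blanks, DMSO negative, chloroquine phosphate positive. Incubated 60 °C, 24 h; mixed and absorbance read at 405 nm.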

The test system of another assay is fibroblast cell line. Description: In vitro antiproliferative MTT assay, fibroblast. The assay is classed as cell-based. The conditions noted are these: 48 h. In a few lines: as §1
For the next assay, the system named is PC12 cells. Nature of the assay: Cellular uptake by fluorescent microscopy. Format: cell-based, rat. To be noted: 100 μg/mL, 24 h incubation, 37 °C. The essentials: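 PC12 cells at 5 × 10^4 cells/well in DMEM with 10% FBS and antibiotics, kept at 37 °C in 5% CO2. Exposed to test compound at 37 °C for 24 h. Washed three times with cold PBS, then 3 min in sterile distilled water. Intrinsic compound fluorescence imaged without staining by fluorescence microscopy (bright field, DAPI, GFP channels), compared with untreated cells.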

`N.N.[Cl][Pt][Cl]` [cisplatin, reference compound]: in the assay on PC12 cell line, the “IC50 against PC12” value stood at 8 µg/mL.
On to `Cc1occc(=O)c1O` [Maltol], for which the “inhibition of growth of P. falciparum compared to control” value is reported as “about 15%” in the assay with P. falciparum (0.01 mM) and around 50% with P. falciparum (0.10 mM).
Regarding `Cc1c(OCc2ccccc2)c(=O)ccn1CCCOC(=O)c1ccc(Cl)cc1Cl` [7a, 3-(3-(benzyloxy)-2-methyl-4-oxopyridin-1(4H)-yl) propyl 2,4-dichlorobenzoate], the “Heme inhibition (%)” value in the assay on formation of β-hematin is recorded as 39%. For the same compound, in the assay with PC12 cell line, the “IC50 against PC12” value was 37 µg/mL (≈ 82.9 µM). Moreover, the “IC50 on fibroblast cell line” value with fibroblast cell line is 44 µg/mL (≈ 98.6 µM). Moreover, the “cellular uptake (fluorescent emission)” value in the assay on PC12 cells is recorded as “cellular uptake potential”.
With `Cc1c(OCc2ccccc2)c(=O)ccn1CCCO` [alcoholic precursor, 3-(benzyloxy) -1-(3-hydroxypropyl) -2-methylpyridin-4(1H)-one], in the assay with PC12 cell line (1-360 μg/mL), the “toxicity against PC12 in words” value is “didn’t display remarkable toxicity in defined concentrations”.
